From ChEMBL document CHEMBL1287768, “Synthesis and pharmacological characterization of 5-phenyl-2-[2-(1-piperidinylcarbonyl)phenyl]-2,3-dihydro-1H-pyrrolo[1,2-c]imidazol-1-ones: a new class of Neuropeptide S antagonists” (Bioorg Med Chem Lett, 2010)

Tests used:
Neuropeptide S receptor = target: T1, Neuropeptide S receptor (Homo sapiens, UniProt Q6W5P4); test: Antagonist activity at human recombinant GPR154 receptor expressed in HEK293 cells assessed as inhibition of neuropeptide S-induced increase of intracellular calcium level by FLIPR assay; assay type: functional, cell-based
T1 sequence (Q6W5P4 whole entry): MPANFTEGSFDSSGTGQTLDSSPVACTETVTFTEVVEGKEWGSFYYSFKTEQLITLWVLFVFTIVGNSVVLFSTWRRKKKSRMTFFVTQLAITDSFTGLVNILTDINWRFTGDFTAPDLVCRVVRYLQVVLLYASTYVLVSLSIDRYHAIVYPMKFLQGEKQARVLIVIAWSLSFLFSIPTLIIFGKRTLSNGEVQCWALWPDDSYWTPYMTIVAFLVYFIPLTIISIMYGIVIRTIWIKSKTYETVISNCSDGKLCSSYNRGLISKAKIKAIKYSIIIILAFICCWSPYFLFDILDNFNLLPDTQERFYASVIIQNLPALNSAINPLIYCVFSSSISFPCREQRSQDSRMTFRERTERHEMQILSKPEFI
Summary of the method: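 Transient expression of human GPR154 in HEK293; cells seeded 18.000/well, 24 h at 37 °C, 5% CO₂. Fluo-4-AM loading 1 h at 37 °C, HBSS wash. Calcium rise evoked by EC₈₀ Neuropeptide S, read by FLIPR; response normalised to 30 nM NPS maximum (max minus min RFU); pIC₅₀ by nonlinear regression.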

Cytochrome P450 1A2 = target: T2, Cytochrome P450 1A2 (Homo sapiens, UniProt P05177); test: Inhibition of CYP1A2; assay type: ADME
T2 sequence (P05177 whole entry): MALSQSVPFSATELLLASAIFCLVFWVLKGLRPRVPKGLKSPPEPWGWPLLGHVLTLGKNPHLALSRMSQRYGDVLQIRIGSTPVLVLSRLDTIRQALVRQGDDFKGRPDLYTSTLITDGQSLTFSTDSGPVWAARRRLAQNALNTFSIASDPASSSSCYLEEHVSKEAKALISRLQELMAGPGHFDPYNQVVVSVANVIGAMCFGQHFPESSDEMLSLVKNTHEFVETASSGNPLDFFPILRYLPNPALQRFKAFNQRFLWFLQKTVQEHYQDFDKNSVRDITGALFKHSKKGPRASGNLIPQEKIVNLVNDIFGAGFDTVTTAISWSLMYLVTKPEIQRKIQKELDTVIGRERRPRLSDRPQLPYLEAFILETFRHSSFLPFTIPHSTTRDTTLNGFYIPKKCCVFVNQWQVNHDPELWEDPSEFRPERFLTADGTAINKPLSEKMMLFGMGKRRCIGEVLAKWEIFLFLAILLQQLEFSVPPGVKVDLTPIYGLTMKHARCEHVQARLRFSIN

Cytochrome P450 2C9 = Cytochrome P450 2C9 (Homo sapiens, UniProt P11712); test: Inhibition of CYP2C9; assay type: ADME
Chain of Cytochrome P450 2C9 (P11712 whole entry): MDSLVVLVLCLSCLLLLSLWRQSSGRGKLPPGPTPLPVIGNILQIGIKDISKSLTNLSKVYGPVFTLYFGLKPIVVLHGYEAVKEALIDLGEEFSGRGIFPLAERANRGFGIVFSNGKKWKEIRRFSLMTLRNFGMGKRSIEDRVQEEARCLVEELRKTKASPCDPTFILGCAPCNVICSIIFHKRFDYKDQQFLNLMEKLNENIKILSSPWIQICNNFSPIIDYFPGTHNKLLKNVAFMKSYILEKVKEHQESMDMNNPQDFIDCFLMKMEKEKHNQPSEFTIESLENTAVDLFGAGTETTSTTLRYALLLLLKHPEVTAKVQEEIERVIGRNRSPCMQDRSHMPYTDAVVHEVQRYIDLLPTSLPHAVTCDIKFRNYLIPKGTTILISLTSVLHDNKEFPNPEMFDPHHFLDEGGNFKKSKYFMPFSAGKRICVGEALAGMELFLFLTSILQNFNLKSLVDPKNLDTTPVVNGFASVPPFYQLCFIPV

Cytochrome P450 2C19 = Cytochrome P450 2C19 (Homo sapiens, UniProt P33261); test: Inhibition of CYP2C19; assay type: ADME
Chain of Cytochrome P450 2C19 (P33261 whole entry): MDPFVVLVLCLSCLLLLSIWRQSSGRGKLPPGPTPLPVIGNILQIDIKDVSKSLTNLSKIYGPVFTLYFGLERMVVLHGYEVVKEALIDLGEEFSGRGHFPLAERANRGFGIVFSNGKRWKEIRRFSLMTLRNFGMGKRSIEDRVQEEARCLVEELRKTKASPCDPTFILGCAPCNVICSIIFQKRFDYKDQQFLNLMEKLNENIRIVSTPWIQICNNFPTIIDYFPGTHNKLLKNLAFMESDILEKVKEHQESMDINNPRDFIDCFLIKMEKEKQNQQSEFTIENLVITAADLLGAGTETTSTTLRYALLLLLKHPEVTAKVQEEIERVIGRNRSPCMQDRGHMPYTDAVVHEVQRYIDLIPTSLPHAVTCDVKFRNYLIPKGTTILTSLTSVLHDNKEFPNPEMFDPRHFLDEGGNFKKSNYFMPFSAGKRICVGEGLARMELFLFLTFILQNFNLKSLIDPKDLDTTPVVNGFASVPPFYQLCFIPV

Cytochrome P450 2D6 = Cytochrome P450 2D6 (Homo sapiens, UniProt P10635); test: Inhibition of CYP2D6; assay type: ADME
Chain of Cytochrome P450 2D6 (P10635 whole entry): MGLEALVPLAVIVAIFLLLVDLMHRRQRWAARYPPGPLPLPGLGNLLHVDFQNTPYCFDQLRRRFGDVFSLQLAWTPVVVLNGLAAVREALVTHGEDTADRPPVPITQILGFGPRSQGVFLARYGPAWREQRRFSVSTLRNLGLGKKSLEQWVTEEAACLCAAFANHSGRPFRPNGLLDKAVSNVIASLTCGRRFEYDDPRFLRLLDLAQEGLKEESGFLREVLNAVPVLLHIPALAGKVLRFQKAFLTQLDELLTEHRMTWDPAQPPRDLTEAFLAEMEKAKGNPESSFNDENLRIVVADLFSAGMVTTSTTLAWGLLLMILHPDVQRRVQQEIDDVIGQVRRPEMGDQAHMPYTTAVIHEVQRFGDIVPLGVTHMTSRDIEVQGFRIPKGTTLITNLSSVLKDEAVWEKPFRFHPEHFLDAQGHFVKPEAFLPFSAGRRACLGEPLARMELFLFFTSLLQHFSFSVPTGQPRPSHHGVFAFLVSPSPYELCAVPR

Cytochrome P450 3A4 = Cytochrome P450 3A4 (Homo sapiens, UniProt P08684); test: Inhibition of CYP3A4; assay type: ADME
Chain of Cytochrome P450 3A4 (P08684 whole entry): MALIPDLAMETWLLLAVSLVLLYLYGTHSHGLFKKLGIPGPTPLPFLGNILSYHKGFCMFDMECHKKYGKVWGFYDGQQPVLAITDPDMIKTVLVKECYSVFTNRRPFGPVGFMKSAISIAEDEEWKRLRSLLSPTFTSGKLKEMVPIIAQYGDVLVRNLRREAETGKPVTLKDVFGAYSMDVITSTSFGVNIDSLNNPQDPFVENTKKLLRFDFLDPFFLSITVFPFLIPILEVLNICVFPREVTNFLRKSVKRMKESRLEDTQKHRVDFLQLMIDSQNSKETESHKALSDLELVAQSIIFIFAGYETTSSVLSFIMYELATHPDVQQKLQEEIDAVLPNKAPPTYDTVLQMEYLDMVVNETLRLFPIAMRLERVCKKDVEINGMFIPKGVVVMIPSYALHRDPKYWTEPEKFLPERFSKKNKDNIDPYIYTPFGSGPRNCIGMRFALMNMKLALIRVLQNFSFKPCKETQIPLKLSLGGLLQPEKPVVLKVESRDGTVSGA

Liver microsomes [1] = test: Intrinsic clearance in human liver microsomes assessed per gram of protein; assay type: ADME, Microsome
Liver microsomes [2] = test: Intrinsic clearance in rat liver microsomes assessed per gram of protein; assay type: ADME, Microsome
[3] = Clearance in rat blood at 1 mg/kg, po; assay type: ADME, organism-based; parameters: dose 1 mg/kg, route oral
Summary of the method: (§1)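 Rat, single oral 1 mg/kg in 5% DMSO + 0.5% HPMC in water; blood sampled for clearance, half-life, distribution volume and oral bioavailability.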

[4] = Half life in rat at 1 mg/kg, po; assay type: ADME, organism-based; parameters: dose 1 mg/kg, route oral; details: in vivo; summary of the method: as §1
Rattus norvegicus = test: Volume of distribution in rat at 1 mg/kg, po; assay type: ADME, organism-based; parameters: dose 1 mg/kg, route oral; details: in vivo; summary of the method: as §1
[5] = Bioavailability in rat at 1 mg/kg, po; assay type: ADME, organism-based; details: in vivo; summary of the method: as §1
[6] = Ratio of drug level in brain to blood in rat at 1 mg/kg, po; assay type: ADME, organism-based; parameters: dose 1 mg/kg, route oral
Summary of the method: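 Rats received a single oral dose of 1 mg/kg, formulated in 5% DMSO + 0.5% HPMC in water. Drug levels were measured in blood and brain, and the brain/blood ratio was calculated from them. The work followed European directive 86/609/EEC.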

O=C(Nc1ccccc1C(=O)N1CCCCC1)c1cccc(-c2ccccc2)n1
IC50 (Neuropeptide S receptor): 20 nM

O=C(c1ccccc1N1CCn2c(ccc2-c2ccccc2)C1=O)N1CCCCC1
IC50 (Neuropeptide S receptor): > 5010 nM

O=C(Nc1ccccc1C(=O)N1CCCCC1)c1cccc(-c2ccccc2)c1
IC50 (Neuropeptide S receptor): 251 nM

O=C(c1ccccc1N1Cn2c(ccc2-c2ccccc2)C1=O)N1CCCCC1
IC50 (Neuropeptide S receptor): 10 nM
IC50 (Cytochrome P450 1A2): > 5000 nM
IC50 (Cytochrome P450 2C9): > 5000 nM
IC50 (Cytochrome P450 2C19): > 5000 nM
IC50 (Cytochrome P450 2D6): > 5000 nM
IC50 (Cytochrome P450 3A4): > 5000 nM
CL (Liver microsomes [1]): 6.9 mL/min/g
CL (Liver microsomes [2]): 26.3 mL/min/g
CL/F [3]: 69 mL/min/kg
half-life [4]: 42 min
Vd (Rattus norvegicus): 2.4 L/kg
bioavailability [5]: 1%
Kp [6]: 0.3

O=C(Nc1ccccc1C(=O)N1CCCCC1)c1ccc(-c2ccccc2)s1
IC50 (Neuropeptide S receptor): 794 nM

O=C(c1ccccc1N1CCCn2c(ccc2-c2ccccc2)C1=O)N1CCCCC1
IC50 (Neuropeptide S receptor): > 5010 nM

O=C(Nc1ccccc1C(=O)N1CCCCC1)c1ccc(-c2ccccc2)[nH]1
IC50 (Neuropeptide S receptor): > 5010 nM

O=C(Nc1ccccc1C(=O)N1CCCCC1)c1ccc(-c2ccccc2)o1
IC50 (Neuropeptide S receptor): 31.6 nM

O=C(NCc1ccccc1)N1CCN2C(=O)OC(c3ccccc3)(c3ccccc3)C2C1 (stereo unspecified)
IC50 (Neuropeptide S receptor): 2 nM
